Measurements from different studies.
Each line is one published result; the experiments were not run side by side.
ABHD6: Monoacylglycerol lipase ABHD6 (ABHD6, Homo sapiens, UniProt Q9BV23)
Cathepsin F: Cathepsin F (Homo sapiens, UniProt Q9UBX1)

| SMILES | target | test | setting | inhibition |
| --- | --- | --- | --- | --- |
| CN(C(=O)Oc1nsnc1N1CCCCC1)c1ccc(C#N)cc1 | ABHD6 | enzyme activity, inhibitor, fluorescence | 1 µM, lysate | 15% |
| Cn1cc(-c2cc(F)cc(N3CCn4c(cc5c4CCCC5)C3=O)c2CO)cc(Nc2ccc(N3CCN(C4COC4)CC3)cn2)c1=O | Casein kinase II subunit alpha (CSNK2A1, Homo sapiens, UniProt P68400) | enzyme activity, inhibitor | 0.1 µM | 18% |
| C#Cc1n[nH]c2c(-c3cn([C@@H](C)c4ccccc4)c(=O)[nH]c3=O)cc(F)cc12 | RAC-beta serine/threonine-protein kinase (AKT2, Homo sapiens, UniProt P31751) | enzyme activity, inhibitor | 0.1 µM | 4% |
| N=C(N)c1ccc2cc(OC(=O)c3ccc(N=C(N)N)cc3)ccc2c1 | Cathepsin F | enzyme activity, inhibitor | 10 µM | 0% |
| C#Cc1n[nH]c2c(-c3cn([C@@H](C)c4ccccn4)c(=O)[nH]c3=O)cc(F)cc12 | Calcium/calmodulin-dependent protein kinase type 1 (CAMK1, Homo sapiens, UniProt Q14012) | enzyme activity, inhibitor | 0.1 µM | 5.7% |
| CN(CCN1CCC(OC(=O)Nc2ccccc2-c2ccccc2)CC1)C(=O)c1ccc(CN2CCC(C(N)=O)CC2)cc1 | Histamine H2 receptor (Cavia porcellus, UniProt P47747) | ligand displacement, radioligand | 1 µM | 22% |
| C[C@H](C(=O)N[C@H]1COc2ccccc2[C@@H]1S(C)(=O)=O)c1ccc(F)cc1 | D(4) dopamine receptor (DRD4, Homo sapiens, UniProt P21917, del265-296) | cell-free assay | 10 µM | 10% |
| COc1ccccc1N(C)C(=O)Oc1nsnc1N1CCCCC1 | ABHD6 | enzyme activity, inhibitor, fluorescence | 1 µM, lysate | 11% |
| CCN(CC)CCCC[C@H](NC(=O)[C@H](CC(C)C)NC(=O)[C@H](C)NC(=O)[C@H](Cc1ccccc1)NC(=O)c1ccc(C(C)(C)C)cc1)C(=O)N[C@@H](CO)C(=O)OC | Neurotensin receptor type 1 (NTSR1, Homo sapiens, UniProt P30989) | ligand displacement, radioligand | 10 µM | -10% |
| CCOC(=O)c1ccc(OC(=O)CCCCCNC(=N)N)cc1 | Cathepsin F | enzyme activity, inhibitor | 10 µM | 2% |
| Cn1cc(-c2cccc(N3CCc4c(sc5c4CC(C)(C)C5)C3=O)c2CO)cc(Nc2ccncn2)c1=O | Mast/stem cell growth factor receptor Kit (KIT, Homo sapiens, UniProt P10721, V654A) | enzyme activity, inhibitor | 1 µM | -7% |
| COCc1c(-c2cc3cc(C)cc(OC)c3s2)c2c(N)ncnn2c1CN1CCNC(=O)C1 | Mitogen-activated protein kinase kinase kinase 19 (MAP3K19, Homo sapiens, UniProt Q56UN5) | cell-free assay, competition with immobilised ligand | 1 µM | 89% |
| CN(C)C(=O)COC(=O)Cc1ccc(OC(=O)c2ccc(NC(=N)N)cc2)cc1 | Cathepsin F | enzyme activity, inhibitor | 10 µM | 0% |
